This note sets out measurements from ChEMBL document CHEMBL4011605, “N-Piperonyl substitution on aminoquinoline-pyrimidine hybrids: Effect on the antiplasmodial potency” (Eur J Med Chem, 2017).

Data set [1] relates to Plasmodium falciparum. Put plainly: Antiplasmodial activity against chloroquine-resistant Plasmodium falciparum W2 infected in red blood cells after 72 hrs by Malstat reagent based LDH assay. It is filed as functional, cell-based. The settings on record: W2, 72 h.
Data set [2] is described as follows: Selectivity index, ratio of IC50 for African green monkey Vero cells to IC50 for chloroquine-resistant Plasmodium falciparum W2. It is filed as toxicity. The conditions noted are these: read-out: Ratio IC50. The method, boiled down: (§1)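 Selectivity index is the ratio of the VERO cytotoxicity IC50 to the antiplasmodial IC50 for the strain named. VERO cells were tested up to a highest concentration of 9 µM.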

Data set [3] has as its system Vero. Put plainly: Cytotoxicity against African green monkey Vero cells up to 9 uM. The format is cell-based. The conditions noted are these: chlorocebus sabaeus.
Data set [4] has as its system Plasmodium falciparum. Put plainly: Antiplasmodial activity against chloroquine-sensitive Plasmodium falciparum D6 infected in red blood cells after 72 hrs by Malstat reagent based LDH assay. The format is functional, cell-based. The conditions noted are these: D6, 72 h.
A short description of data set [5]: Selectivity index, ratio of IC50 for African green monkey Vero cells to IC50 for chloroquine-sensitive Plasmodium falciparum D6. The settings on record: read-out: Ratio IC50. The format is toxicity. The method, boiled down: as §1
Data set [6] has as its system Plasmodium falciparum. Put plainly: Potency index, ratio of chloroquine IC50 to compound IC50 for chloroquine-resistant Plasmodium falciparum W2. It is filed as functional.
Data set [7] concerns mu-oxodimeric heme. Put plainly: Binding affinity to mu-oxodimeric heme (unknown origin) in aqueous NaOH solution assessed as 1:1 stoichiometry for heme-compound complex at 10 uM at pH 5.8 by Job's plot method.
Data set [8] deals with Heme. Put plainly: Binding affinity to monomeric heme (unknown origin) assessed as mole fraction of compound required to show 1:1 stoichiometry for heme-compound complex at pH 5.4 to 7.4 by Job's plot method. The method, boiled down: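 Binding stoichiometry with monomeric heme is found by Job's continuous variation. Total drug plus heme is held at 10 µM, at pH 7.4 (HEPES) and at pH 5.4 (MES), with heme from a DMSO hemin stock. Absorbance is plotted against drug mole fraction.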

Data set [9] deals with mu-oxodimeric heme. Put plainly: Binding affinity to mu-oxodimeric heme (unknown origin) in aqueous NaOH solution at 0.5 to 70 uM at pH 5.8 by titration-based UV-vis spectrophotometric analysis. The method, boiled down:
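µ-Oxodimeric heme: hemin chloride is dissolved to 1.0 mM in 0.1 M aqueous NaOH with 30 min sonication, then diluted to 10 µM in 20 mM phosphate pH 5.8. Aliquots of a 1.0 mM drug stock are added stepwise (0.5–70 µM), and absorbance at 362 nm is recorded.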

Data set [10] concerns Heme. Put plainly: Binding affinity to monomeric heme (unknown origin) assessed as decrease in intensity of soret band at 0.5 to 70 uM at pH 5.4 and 7.4 by titration based UV-vis spectrophotometric analysis. The method, boiled down:
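Hemin stock (1.0 mM in DMSO, kept at 4 °C in the dark) is diluted daily to 10 µM monomeric heme in 0.02 M HEPES pH 7.4 or 0.02 M MES pH 5.4. Drug comes from a 1.0 mM DMSO stock and is titrated at 0.5–70 µM. After each addition the sample is mixed and the Soret band at 402 nm is read.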

In data set [11] the test system is Vero. Put plainly: Cytotoxicity against African green monkey Vero cells. The conditions noted are these: chlorocebus sabaeus. It is filed as cell-based. An outline of the steps: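 VERO (mammalian) cells were exposed to compounds up to a highest tested concentration of 9 µM. Cytotoxicity was expressed as IC50.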

Calls of active or inactive are those of the source. The calls are words filed in the database; no cut-off is given here.

Turning to `Cc1cc(N(CCCNc2ccnc3cc(Cl)ccc23)Cc2ccc3c(c2)OCO3)nc(N2CCOCC2)n1`, the values for the half-maximal inhibitory concentration (IC50) in data set [1] and in data set [4] were 910 nM and 150 nM, respectively. The selectivity ratio was greater than 9.5 in [2] and greater than 60 in [5]. Also, the Activity entry in data set [3] is “Non-Toxic”.

As for `CCN1CCN(c2nc(C)cc(N(CCNc3ccnc4cc(Cl)ccc34)Cc3ccc4c(c3)OCO4)n2)CC1`, the IC50 – broadly, the midpoint of a concentration-inhibition curve – in [1] was 50 nM; in data set [4], 20 nM. Besides, the “Ratio IC50” value in data set [6] came to 8. The outcome in [7], in data set [9] and in data set [10] was Active. The figures for the selectivity ratio in data set [2] and in data set [5] were greater than 60.4 and greater than 243, respectively. The values for the Activity entry in data set [3] and in data set [8] were “Non-Toxic” and 0.5 molar ratio, respectively.

For `Cc1cc(N(CCNc2ccnc3cc(Cl)ccc23)Cc2ccc3c(c2)OCO3)nc(N2CCCCC2)n1`, the values for the IC50 in data set [1] and in data set [4] were 290 nM and 50 nM, respectively. The selectivity ratio in data set [2] was greater than 30.5; in [5] it was greater than 174. The Activity entry in data set [3] is recorded as “Non-Toxic”.

Regarding `Cc1cc(N2CCCC2)nc(N(CCCNc2ccnc3cc(Cl)ccc23)Cc2ccc3c(c2)OCO3)n1`, the IC50 is 590 nM in data set [1] and 120 nM in data set [4]. Moreover, the values for the selectivity ratio in [2] and in [5] were greater than 15.1 and greater than 76.7, respectively. Further, in [3], the Activity result was “Non-Toxic”.

`Cc1cc(Cl)nc(N(CCNc2ccnc3cc(Cl)ccc23)Cc2ccc3c(c2)OCO3)n1`: the IC50 in data set [1] is 1010 nM; in data set [4], 480 nM. In addition, the selectivity ratio in data set [2] was greater than 9.8; in data set [5], greater than 20.5. Moreover, in [3], the Activity entry is “Non-Toxic”.

For the compound `Cc1cc(N2CCOCC2)nc(N(CCNc2ccnc3cc(Cl)ccc23)Cc2ccc3c(c2)OCO3)n1`, the IC50 in data set [1] was 810 nM; in [11] it was 6860 nM; in [4] it was 130 nM. The selectivity ratio stood at 8.5 in data set [2] and 51.4 in [5].

In the case of `Clc1ccc2c(NCCNCc3ccc4c(c3)OCO4)ccnc2c1`, the results for the half-maximal inhibitory concentration (IC50) in data set [1] and in data set [4] were 50 nM and 30 nM, respectively. Further, the “Ratio IC50” value in [6] is 8. Moreover, the selectivity ratio in data set [2] is greater than 54.3; in [5] it was greater than 243. Further, the Activity entry in [3] is reported as “Non-Toxic”.

As to `Cc1cc(N(CCCNc2ccnc3cc(Cl)ccc23)Cc2ccc3c(c2)OCO3)nc(Cl)n1`, the values for the IC50 in data set [1] and in data set [4] were 1140 nM and 460 nM, respectively. The selectivity ratio is greater than 8.4 in [2] and greater than 20.9 in data set [5]. The Activity entry in data set [3] was “Non-Toxic”.

Take `Cc1cc(Cl)nc(N(CCCNc2ccnc3cc(Cl)ccc23)Cc2ccc3c(c2)OCO3)n1`: the IC50 came out at 5160 nM in [1] and 1110 nM in data set [4]. Further, the results for the selectivity ratio in data set [2] and in data set [5] were greater than 1.9 and greater than 8.6, respectively. Also, the Activity entry in data set [3] is recorded as “Non-Toxic”.

In the case of `Cc1cc(N2CCOCC2)nc(N(CCCNc2ccnc3cc(Cl)ccc23)Cc2ccc3c(c2)OCO3)n1`, the half-inhibitory concentration (IC50) amounted to 930 nM in data set [1], 8680 nM in data set [11] and 130 nM in data set [4]. Also, the selectivity ratio was 9.4 in data set [2] and 67 in [5].

Consider `CCN1CCN(c2cc(C)nc(N(CCNc3ccnc4cc(Cl)ccc34)Cc3ccc4c(c3)OCO4)n2)CC1`, for which the IC50 turned out to be 140 nM in data set [1] and 30 nM in [4]. For the same compound, the “Ratio IC50” value in data set [6] is reported as 2 - 5. Further, the values for the selectivity ratio in [2] and in data set [5] were greater than 60.4 and greater than 239, respectively. For the same compound, in [3], the Activity entry is listed as “Non-Toxic”.

As for `Cc1cc(N2CCCC2)nc(N(CCNc2ccnc3cc(Cl)ccc23)Cc2ccc3c(c2)OCO3)n1`, the half-inhibitory concentration (IC50) in data set [1] came to 930 nM; in [4] it was 150 nM. The selectivity ratio in data set [2] is greater than 9.8; in data set [5] it was greater than 59.2. Also, the Activity result in data set [3] was “Non-Toxic”.

As to `Cc1cc(N(CCCNc2ccnc3cc(Cl)ccc23)Cc2ccc3c(c2)OCO3)nc(N2CCCCC2)n1`, the results for the half-inhibitory concentration (IC50) in data set [1] and in data set [4] were 990 nM and 150 nM, respectively. The selectivity ratio in data set [2] was greater than 8.8; in data set [5], greater than 59.8. Further, the Activity result in [3] was “Non-Toxic”.

In the case of `Cc1cc(N(CCCNc2ccnc3cc(Cl)ccc23)Cc2ccc3c(c2)OCO3)nc(N2CCCC2)n1`, the IC50 was 90 nM in [1] and 50 nM in data set [4]. In addition, in data set [6], the “Ratio IC50” value is recorded as 2 - 5. The selectivity ratio in data set [2] is greater than 96.9; in data set [5], greater than 192. The Activity result in data set [3] is “Non-Toxic”.

For the compound `Cc1cc(N(CCNc2ccnc3cc(Cl)ccc23)Cc2ccc3c(c2)OCO3)nc(Cl)n1`, the concentration for half-maximal inhibition (IC50) amounted to 780 nM in data set [1] and 590 nM in data set [4]. For the same compound, the selectivity ratio in data set [2] is greater than 12.3; in data set [5], greater than 16.8. Also, the Activity entry in data set [3] is “Non-Toxic”.

`Clc1ccc2c(NCCCNCc3ccc4c(c3)OCO4)ccnc2c1`: the IC50 in [1] came out at 100 nM; in data set [4], 40 nM. Further, the “Ratio IC50” value in [6] is given as 2 - 5. Also, the selectivity ratio was greater than 84.5 in data set [2] and greater than 243 in data set [5]. In addition, the Activity entry in data set [3] was “Non-Toxic”.

For `Cc1cc(N2CCCCC2)nc(N(CCNc2ccnc3cc(Cl)ccc23)Cc2ccc3c(c2)OCO3)n1`, the IC50 is less than 430 nM in [1] and 170 nM in data set [4]. Also, the results for the selectivity ratio in data set [2] and in data set [5] were greater than 15.9 and greater than 53.6, respectively. Also, the Activity entry in data set [3] is given as “Non-Toxic”.

As for `CCN(CC)CCCC(C)Nc1ccnc2cc(Cl)ccc12` (stereo not drawn) [CHLOROQUINE], the Activity entry in data set [3] was “Non-Toxic”.

Consider `Cc1cc(N(CCNc2ccnc3cc(Cl)ccc23)Cc2ccc3c(c2)OCO3)nc(N2CCCC2)n1`, for which the values for the IC50 in data set [1] and in [4] were 100 nM and 40 nM, respectively. Besides, the selectivity ratio in [2] and in data set [5] was greater than 243 throughout. Also, the Activity result in data set [3] is recorded as “Non-Toxic”.

Turning to `Cc1cc(N(CCNc2ccnc3cc(Cl)ccc23)Cc2ccc3c(c2)OCO3)nc(N2CCOCC2)n1`, the IC50 came out at 220 nM in [1] and 50 nM in data set [4]. In addition, the “Ratio IC50” value in data set [6] is listed as 2 - 5. Further, the values for the selectivity ratio in data set [2] and in data set [5] were greater than 66.8 and greater than 243, respectively. For the same compound, in [3], the Activity result was “Non-Toxic”.

Take `CCN1CCN(c2nc(C)cc(N(CCCNc3ccnc4cc(Cl)ccc34)Cc3ccc4c(c3)OCO4)n2)CC1`: the figures for the IC50 in data set [1] and in data set [4] were 170 nM and 40 nM, respectively. The “Ratio IC50” value in data set [6] is 2 - 5. The values for the selectivity ratio in data set [2] and in [5] were greater than 47.6 and greater than 194, respectively. In addition, the Activity entry in data set [3] was “Non-Toxic”.

For the compound `CCN1CCN(c2cc(C)nc(N(CCCNc3ccnc4cc(Cl)ccc34)Cc3ccc4c(c3)OCO4)n2)CC1`, the figures for the IC50 in [1] and in data set [4] were 220 nM and 120 nM, respectively. Moreover, the “Ratio IC50” value in [6] is given as 2 - 5. For the same compound, the selectivity ratio in data set [2] was greater than 37.9; in [5] it was greater than 71.1. In addition, the Activity entry in data set [3] was “Non-Toxic”.

For `Cc1cc(N2CCCCC2)nc(N(CCCNc2ccnc3cc(Cl)ccc23)Cc2ccc3c(c2)OCO3)n1`, the values for the IC50 in data set [1] and in [4] were 360 nM and 150 nM, respectively. For the same compound, the selectivity ratio in data set [2] was greater than 24.2; in data set [5], greater than 57.2. Besides, in data set [3], the Activity result was “Non-Toxic”.
